The results in this text go back to ChEMBL document CHEMBL4014329, “Selective Inhibition of Escherichia coli RNA and DNA Topoisomerase I by Hoechst 33258 Derived Mono- and Bisbenzimidazoles” (J Med Chem, 2017).

Series [1] can be described thus: Binding affinity to dA60.dT60 B-DNA duplex (unknown origin) assessed as induction of biphasic transition at <5 uM by UV-vis spectrophotometric analysis.
For a further series, the system named is Enterococcus faecalis. Description: Antibacterial activity against Enterococcus faecalis ATCC 29212 after 24 hrs by microbroth dilution method. As to conditions: ATCC 29212, 24 h. It counts as functional. Summed up: (§1)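 Microbroth dilution per CLSI guidelines. Organisms grown in Mueller−Hinton broth at 37 °C with shaking to log phase, pelleted, resuspended in 0.85% saline to OD625 0.1. Final inoculum 5 × 10^5 CFU/mL; triplicate; 24 h at 37 °C. OD625 read; MIC = lowest concentration completely inhibiting growth versus untreated controls.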

The nature of series [2]: Inhibition of Escherichia coli DNA topoisomerase 1 using plasmid pBAD-GFPuv as substrate after 15 mins by agarose gel electrophoresis. The method in brief:
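E. coli topoisomerase I at 6 nM relaxing 150 ng supercoiled pBAD-GFPuv. 15 min at 37 °C, phenol-stopped, 1% agarose gel, ethidium stain. IC50 is the concentration leaving 50% DNA supercoiled; three independent determinations.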

Series [3] has as its system Escherichia coli. Description: Antibacterial activity against Escherichia coli ATCC 25922 after 24 hrs by microbroth dilution method. It counts as functional. As to conditions: ATCC 25922, 24 h. The method in brief:
as §1
In general terms: Broth dilution looks for growth in wells or tubes with falling amounts of substance.

The test system of the next series is Pseudomonas aeruginosa. As to the kind of experiment: Antibacterial activity against Pseudomonas aeruginosa ATCC 27853 after 24 hrs by microbroth dilution method. The series is classed as functional. As to conditions: ATCC 27853, 24 h. Summed up:
as §1

The test system of series [4] is Staphylococcus aureus. As to the kind of experiment: Antibacterial activity against Staphylococcus aureus ATCC 29213 after 24 hrs by microbroth dilution method. The series is classed as functional. As to conditions: ATCC 29213, 24 h. Summed up: as §1
For series [5], the system named is Escherichia coli. As to the kind of experiment: Antibacterial activity against Escherichia coli K-12 after 24 hrs by microbroth dilution method. It counts as functional. Conditions: K-12, 24 h. The method in brief: as §1
A short description of series [6]: Binding affinity to dA60.dT60 B-DNA duplex (unknown origin) assessed as change in melting temperature at 10 uM by UV-vis spectrophotometric analysis. Summed up: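 UV melting of dA60·dT60 at 1 μM/duplex with compound at 10 μM. Buffer 10 mM sodium cacodylate, 0.1 mM EDTA, 100 mM NaCl, pH 7.0; duplex pre-annealed from 95 °C. Compound stocks in DMSO diluted into buffer. Heating at 0.2 °C/min, monitored at 260 nm, points every 1.0 °C; Tm taken from derivatives.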

In series [7] the test system is Staphylococcus aureus. Description: Antibacterial activity against Staphylococcus aureus ATCC 33591 after 24 hrs by microbroth dilution method. It counts as functional. Conditions: ATCC 33591, 24 h. The method in brief:
as §1

The target in the next series is T1, DNA topoisomerase 1 (Homo sapiens, UniProt P11387).
T1 sequence (P11387 whole entry): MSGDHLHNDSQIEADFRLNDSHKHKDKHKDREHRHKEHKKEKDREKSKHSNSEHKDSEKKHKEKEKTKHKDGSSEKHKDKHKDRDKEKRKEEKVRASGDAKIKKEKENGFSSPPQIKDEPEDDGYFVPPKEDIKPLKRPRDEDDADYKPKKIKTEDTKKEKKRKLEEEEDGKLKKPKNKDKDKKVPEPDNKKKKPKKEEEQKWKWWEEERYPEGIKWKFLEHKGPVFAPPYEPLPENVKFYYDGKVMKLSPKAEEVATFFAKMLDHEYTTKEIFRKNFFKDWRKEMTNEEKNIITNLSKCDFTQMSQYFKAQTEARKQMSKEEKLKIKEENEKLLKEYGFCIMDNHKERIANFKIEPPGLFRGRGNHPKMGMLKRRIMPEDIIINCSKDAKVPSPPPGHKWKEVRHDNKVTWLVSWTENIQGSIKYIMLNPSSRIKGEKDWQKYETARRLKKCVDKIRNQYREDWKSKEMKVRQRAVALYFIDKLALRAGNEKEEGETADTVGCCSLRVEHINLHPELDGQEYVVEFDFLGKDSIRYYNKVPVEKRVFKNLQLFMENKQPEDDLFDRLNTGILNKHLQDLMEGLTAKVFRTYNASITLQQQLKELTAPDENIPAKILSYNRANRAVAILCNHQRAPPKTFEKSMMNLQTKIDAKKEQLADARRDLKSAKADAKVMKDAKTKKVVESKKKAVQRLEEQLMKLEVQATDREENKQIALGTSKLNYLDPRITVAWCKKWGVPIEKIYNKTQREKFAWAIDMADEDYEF
Description: Inhibition of human DNA topoisomerase 1 using plasmid pBAD-GFPuv as substrate after 30 mins by agarose gel electrophoresis.

The next series concerns Enterobacter cloacae. As to the kind of experiment: Antibacterial activity against Enterobacter cloacae ATCC 13047 after 24 hrs by microbroth dilution method. It counts as functional. As to conditions: ATCC 13047, 24 h. Summed up:
as §1

A further series relates to Acinetobacter baumannii. Description: Antibacterial activity against Acinetobacter baumannii ATCC 19606 after 24 hrs by microbroth dilution method. It counts as functional. As to conditions: ATCC 19606 = CIP 70.34 = JCM 6841, 24 h. The method in brief:
as §1

The subject of another series is Shigella flexneri. As to the kind of experiment: Antibacterial activity against Shigella flexneri 2457NR517 after 24 hrs by microbroth dilution method. It counts as functional. As to conditions: 2457NR517, 24 h. Summed up:
(§2)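 Mueller-Hinton broth cultures grown at 37 °C with shaking to log phase, pelleted, resuspended in 0.85% saline to OD625 0.1. Broth microdilution per CLSI guidelines, final inoculum 5 × 10^5 CFU/mL, in triplicate, 24 h at 37 °C. Growth read as OD625. MIC is the lowest concentration giving complete growth inhibition versus untreated controls.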

Another series has as its system DU-145. Description: Cytotoxicity against human DU145 cells after 48 hrs by SRB assay. The series is classed as cell-based. Summed up:
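Cells cultured per ATCC protocols, seeded and grown 24 h (37 °C, 5% CO2), then treated in triplicate at final 20, 10, 5, 2.5, 1.25, 0.625 and 0.0625 μM for 48 h. Fixed with cold TCA (16% final, 4 °C, 1 h), stained with SRB in 1% acetic acid, dye solubilized in 10 mM Tris base, A560 read. IC50 derived; study in duplicate.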
Background: Sulforhodamine B stains cellular protein and so reports cell mass.

Another series has as its system Klebsiella pneumoniae. As to the kind of experiment: Antibacterial activity against Klebsiella pneumoniae NR15410 after 24 hrs by microbroth dilution method. Conditions: NR15410, 24 h. It counts as functional. Summed up: as §1
The test system of series [8] is Staphylococcus epidermidis. Description: Antibacterial activity against Staphylococcus epidermidis ATCC 12384 after 24 hrs by microbroth dilution method. The series is classed as functional. As to conditions: ATCC 12384, 24 h. Summed up: as §1
Series [9] relates to Staphylococcus aureus. As to the kind of experiment: Antibacterial activity against methicillin-resistant Staphylococcus aureus A960649 after 24 hrs by microbroth dilution method. As to conditions: A960649, 24 h. The series is classed as functional. Summed up: as §2
Series [10] can be described thus: Inhibition of human DNA topoisomerase 2 using plasmid pBAD-GFPuv as substrate after 30 mins by agarose gel electrophoresis. Summed up: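 Compound at 5–50 μM final, 30 min at 37 °C. Phenol extraction, 1% agarose electrophoresis, ethidium stain. IC50 = concentration at which 50% of DNA remains (−) supercoiled.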
A further series relates to Enterococcus faecium. Description: Antibacterial activity against Enterococcus faecium BM4105RF after 24 hrs by microbroth dilution method. It counts as functional. The method in brief: as §2
Another series concerns Citrobacter freundii. Description: Antibacterial activity against Citrobacter freundii 4747CFAA after 24 hrs by microbroth dilution method. It counts as functional. Summed up:
as §1

Series [11] deals with Staphylococcus aureus. As to the kind of experiment: Antibacterial activity against methicillin-resistant Staphylococcus aureus 33591 after 24 hrs by microbroth dilution method. It counts as functional. As to conditions: Staphylococcus aureus, 33591, 24 h. Summed up: as §2
For series [12], the system named is Escherichia coli. As to the kind of experiment: Inhibition of Escherichia coli RNA topoisomerase-1 using circular RNA as substrate 10 uM after 1.5 hrs by SDS-PAGE analysis. Summed up: (§3)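 10 nM E. coli topoisomerase I premixed with reaction buffer and inhibitor diluted in DMSO, then circular RNA substrate added; 1.5 h incubation. Stopped with proteinase K/SDS/EDTA buffer. Trefoil RNA knot product separated from circular substrate on 15% TBE−urea gels and detected by phosphorimaging. DMSO-only control included.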

The test system of series [13] is Escherichia coli. Description: Inhibition of Escherichia coli RNA topoisomerase 1 using circular RNA as substrate up to 80 uM after 1.5 hrs by SDS-PAGE analysis. The method in brief:
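E. coli topoisomerase I (10 nM) premixed in reaction buffer with inhibitor diluted in DMSO, then circular RNA substrate added; 1.5 h. DMSO-only control included. Final inhibitor 2.5 to 80 μM. Stopped with proteinase K/SDS/EDTA. Trefoil RNA knot product resolved from substrate on 15% TBE-urea gels and detected by autoradiography.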

Series [14] concerns Escherichia coli. As to the kind of experiment: Inhibition of Escherichia coli RNA topoisomerase 1 using circular RNA as substrate up to 50 uM after 1.5 hrs by SDS-PAGE analysis. The method in brief: as §3

In brackets after ≈: the same amount, converted by molar mass. Activity calls are given as the source filed them. The rule behind the calls is not given here. Some results are limits rather than exact numbers.

By MIC is commonly meant the lowest concentration found to suppress growth. Higher therefore signals weaker potency. For orientation: IC50 means the midpoint of a concentration-inhibition curve. Read a low IC50 as greater potency in that assay. As usually defined, the ΔTm is the shift of the melting midpoint relative to a reference.

As for `C#CCOCCCCCCCCCCOc1ccc(-c2nc3ccc(-c4nc5ccc(N6CCN(C)CC6)cc5[nH]4)cc3[nH]2)cc1`, the result in [1] was Active. For the same molecule, the MIC in the series on Enterococcus faecalis was 16 to 32 µg/mL (≈ 25.9 to 51.7 µM); in the series with Escherichia coli [3], over 32 µg/mL; with Pseudomonas aeruginosa, 16 to 32 µg/mL (≈ 25.9 to 51.7 µM); with Staphylococcus aureus [4], over 32 µg/mL; in the series on Escherichia coli [5], 2 to 4 µg/mL (≈ 3.23 to 6.46 µM); in the series with Staphylococcus aureus [7] it was over 32 µg/mL. Besides, the MIC (with Enterobacter cloacae; against Acinetobacter baumannii; against Shigella flexneri; in the series on Klebsiella pneumoniae; in series [8]; against Staphylococcus aureus [9]) was over 32 µg/mL in each case. Further, the MIC against Enterococcus faecium, against Citrobacter freundii and in the series on Staphylococcus aureus [11] was over 32 µg/mL throughout. Besides, the IC50 in [2] is 12.2 µM; at DNA topoisomerase 1, over 50 µM; in the series with DU-145 (Homo sapiens, DU-145, 48 h), over 10 µM; in series [10], over 50 µM. Besides, in series [6], the ΔTm was 5.6 °C. In addition, the inhibition result in the series on Escherichia coli [12] was “Active”.

Consider `CCOc1ccc2nc3cc(N)ccc3c(N)c2c1`, for which the inhibition entry with Escherichia coli [13] was “inactive”.

Consider `C#CCOCCCCCCOc1ccc(-c2nc3ccc(-c4nc5ccc(N6CCN(C)CC6)cc5[nH]4)cc3[nH]2)cc1`, for which the outcome in series [1] was Active. The MIC is 16 to 32 µg/mL (≈ 28.4 to 56.9 µM) against Enterococcus faecalis; 16 to 32 µg/mL (≈ 28.4 to 56.9 µM) against Escherichia coli [3]; 16 to 32 µg/mL (≈ 28.4 to 56.9 µM) against Pseudomonas aeruginosa; 16 to 32 µg/mL (≈ 28.4 to 56.9 µM) in the series on Staphylococcus aureus [4]; 8 µg/mL (≈ 14.2 µM) in the series with Escherichia coli [5]; 16 to 32 µg/mL (≈ 28.4 to 56.9 µM) in the series with Staphylococcus aureus [7]. Further, the MIC (with Enterobacter cloacae; against Acinetobacter baumannii; against Shigella flexneri; against Klebsiella pneumoniae; in series [8]; in the series with Staphylococcus aureus [9]) was over 32 µg/mL each time. The MIC with Enterococcus faecium, in the series on Citrobacter freundii and against Staphylococcus aureus [11] was over 32 µg/mL in each case. In addition, the IC50 was 3.2 µM in [2] and over 50 µM against DNA topoisomerase 1. Moreover, the ΔTm in series [6] came to 18.3 °C. Also, the inhibition result with Escherichia coli [14] is “inactive”. Moreover, the Activity entry with DU-145 (human, du-145, 48 h) is listed as “Toxic”.
